Consider five compounds from ChEMBL document CHEMBL1138216, “Design and synthesis of novel derivatives of the muscarinic agonist tetra(ethylene glycol)(3-methoxy-1,2,5-thiadiazol-4-yl) [3-(1-methyl-1,2,5,6-tetrahydropyrid-3-yl)-1,2,5-thiadiazol-4-yl] ether (CDD-0304): effects of structural modifications on the binding and activity at muscarinic receptor …” (J Med Chem, 2006).

What is called IC50 is the concentration at which inhibition is half-maximal. In general, Ki refers to a measure of affinity in units of concentration, obtained from inhibition or displacement. Usually EC50 stands for the midpoint of the concentration-response curve.

Calls of active or inactive are those of the source. No cut-off for these calls is given here.

For one test, the target named is T1, Muscarinic acetylcholine receptor M4 (Homo sapiens, UniProt P08173).
T1 sequence (P08173 whole entry): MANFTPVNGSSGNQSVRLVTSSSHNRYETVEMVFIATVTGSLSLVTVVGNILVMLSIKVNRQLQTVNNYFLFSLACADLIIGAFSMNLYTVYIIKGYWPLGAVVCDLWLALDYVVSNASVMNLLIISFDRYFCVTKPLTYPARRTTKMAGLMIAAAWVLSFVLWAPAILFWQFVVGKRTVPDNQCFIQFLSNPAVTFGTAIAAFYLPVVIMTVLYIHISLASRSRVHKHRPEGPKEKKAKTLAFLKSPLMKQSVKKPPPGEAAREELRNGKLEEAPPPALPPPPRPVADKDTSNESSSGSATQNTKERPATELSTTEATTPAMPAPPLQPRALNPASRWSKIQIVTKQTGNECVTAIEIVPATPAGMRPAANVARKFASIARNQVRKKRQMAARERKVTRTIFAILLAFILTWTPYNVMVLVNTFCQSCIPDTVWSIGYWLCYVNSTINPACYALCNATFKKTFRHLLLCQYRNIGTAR
Briefly: Activity at human M4 receptor assessed as inhibition of forskolin-stimulated cAMP accumulation.
Conditions: not given
The test is classed as functional. (Changes in cAMP serve as a functional read-out for many G protein-coupled receptors.)
In the case of `COc1nsnc1OCCOCCOc1nsnc1C1=CCCN(C)C1`, the IC50 was 7940 nM.

In a further test the target is T2, Muscarinic acetylcholine receptor M1 (Homo sapiens) (UniProt P11229).
T2 sequence (whole entry): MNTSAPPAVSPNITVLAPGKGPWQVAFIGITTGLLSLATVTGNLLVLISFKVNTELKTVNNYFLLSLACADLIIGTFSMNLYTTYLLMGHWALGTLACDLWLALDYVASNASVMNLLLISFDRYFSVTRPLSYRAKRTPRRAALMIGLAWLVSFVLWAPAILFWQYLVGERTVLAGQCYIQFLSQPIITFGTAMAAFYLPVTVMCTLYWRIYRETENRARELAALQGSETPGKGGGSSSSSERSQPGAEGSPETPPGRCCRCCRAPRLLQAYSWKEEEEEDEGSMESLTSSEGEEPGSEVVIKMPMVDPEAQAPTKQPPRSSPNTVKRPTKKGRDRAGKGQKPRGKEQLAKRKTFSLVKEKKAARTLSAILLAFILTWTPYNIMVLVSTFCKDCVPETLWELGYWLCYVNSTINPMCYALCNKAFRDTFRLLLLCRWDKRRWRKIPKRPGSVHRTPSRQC
Briefly: Agonist activity at human M1 receptor expressed in A9 L cells assessed as stimulation of phosphoinositide hydrolysis relative to carbachol. The test is classed as functional, cell-based. The conditions noted are these: L929. In short, it runs like this:
(§1)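 A9 L cells stably expressing the receptor, seeded 24 h, labelled overnight with 10 µCi/mL [3H]inositol in inositol-free DMEM; ligands in HBSS with 10 mM LiCl, 20 mM HEPES, 37 °C, 1 h; formic acid extraction, inositol phosphates counted by SPA beads.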
Consider `COc1nsnc1OCCCOCCCOCCCOc1nsnc1C1=CCCN(C)C1`, for which the Smax was found to be 21%.

As to `COc1nsnc1OCCOCCOc1nsnc1C1=CCCN(C)C1`, the Smax worked out at 11%.

Another test has as its target T3, Muscarinic acetylcholine receptor M2 (Homo sapiens) (UniProt P08172).
T3 sequence (whole entry): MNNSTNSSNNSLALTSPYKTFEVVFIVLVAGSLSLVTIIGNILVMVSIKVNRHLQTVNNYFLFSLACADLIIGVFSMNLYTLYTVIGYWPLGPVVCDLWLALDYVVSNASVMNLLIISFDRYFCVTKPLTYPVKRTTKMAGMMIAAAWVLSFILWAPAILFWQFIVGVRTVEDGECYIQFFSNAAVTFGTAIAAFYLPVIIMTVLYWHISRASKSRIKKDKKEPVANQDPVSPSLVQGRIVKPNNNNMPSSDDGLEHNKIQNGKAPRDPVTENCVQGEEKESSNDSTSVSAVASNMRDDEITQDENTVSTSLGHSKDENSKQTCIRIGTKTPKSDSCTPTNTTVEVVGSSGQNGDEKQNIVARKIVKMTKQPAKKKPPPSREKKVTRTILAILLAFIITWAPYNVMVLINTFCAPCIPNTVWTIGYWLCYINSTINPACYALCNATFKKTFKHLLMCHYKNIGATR
Briefly: Activity at human M2 receptor assessed as inhibition of forskolin-stimulated cAMP accumulation at 1 mM relative to carbachol. The test is classed as functional.
Conditions: not given
On to `COc1nsnc1OCCCOCCCOCCCOc1nsnc1C1=CCCN(C)C1`, for which the Imax was 130%.

Another test concerns the target T4, Muscarinic acetylcholine receptor M1 (Homo sapiens, UniProt P11229).
T4 sequence (P11229 whole entry): T2 sequence (whole entry)
Nature of the test: Inhibition of [3H](R)-QNB binding to human M1 receptor expressed in A9 L cells. The test is classed as cell-based, A9L.
Conditions: not given
Consider `COc1nsnc1OCCCOCCCOCCCOc1nsnc1C1=CCCN(C)C1`, for which the affinity, expressed as Ki, was 100 nM.

`COc1nsnc1OCCOCCOc1nsnc1C1=CCCN(C)C1`: the Ki is 794 nM. Compared with the last compound, the Ki is about 7.9-fold higher.

The target of the next test is T5, Muscarinic acetylcholine receptor M5 (Homo sapiens, UniProt P08912).
T5 sequence (P08912 whole entry): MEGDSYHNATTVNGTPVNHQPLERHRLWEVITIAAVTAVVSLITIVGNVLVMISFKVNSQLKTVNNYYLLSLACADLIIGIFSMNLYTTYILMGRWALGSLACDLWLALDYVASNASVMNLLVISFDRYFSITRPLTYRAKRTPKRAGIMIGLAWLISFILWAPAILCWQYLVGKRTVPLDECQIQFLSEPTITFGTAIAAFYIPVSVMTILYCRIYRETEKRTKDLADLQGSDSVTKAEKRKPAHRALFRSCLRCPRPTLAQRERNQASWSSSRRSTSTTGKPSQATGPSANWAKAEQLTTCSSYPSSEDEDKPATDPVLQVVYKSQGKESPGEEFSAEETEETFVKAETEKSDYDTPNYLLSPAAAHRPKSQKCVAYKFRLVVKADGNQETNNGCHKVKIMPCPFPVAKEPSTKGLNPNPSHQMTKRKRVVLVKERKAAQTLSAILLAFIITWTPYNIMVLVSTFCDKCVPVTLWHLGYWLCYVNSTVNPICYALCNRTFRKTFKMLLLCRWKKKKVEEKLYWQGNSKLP
Briefly: Inhibition of [3H](R)-QNB binding to human M5 receptor expressed in A9 L cells. The test is classed as cell-based, A9L.
Conditions: not given
In outline:
(§2)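 Membranes from A9 L cells expressing the receptor; 0.1 nM [3H]-(R)-QNB with 14 concentrations of test ligand (0.01 nM to 3 mM) in 25 mM sodium phosphate pH 7.4, 5 mM MgCl2, 2 h room temperature; nonspecific binding with 1000-fold excess unlabeled (R)-QNB.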
`COc1nsnc1OCCCOCCCOCCCOc1nsnc1C1=CCCN(C)C1` had a Ki of 100 nM.

In the case of `COc1nsnc1OCCOCCOc1nsnc1C1=CCCN(C)C1`, the affinity, expressed as Ki, was 251 nM. This Ki is about 2.5-fold higher than that of the compound before.

In another test the target is T6, Muscarinic acetylcholine receptor M5 (Homo sapiens) (UniProt P08912).
T6 sequence (whole entry): T5 sequence (P08912 whole entry)
Nature of the test: Agonist activity at human M5 receptor expressed in A9 L cells assessed as stimulation of phosphoinositide hydrolysis relative to carbachol. The test is classed as functional, cell-based. The conditions noted are these: L929. In outline:
as §1
As for `COc1nsnc1OCCCOCCCOCCCOc1nsnc1C1=CCCN(C)C1`, the Smax amounted to 0.6%.

For a further test, the target named is T7, Muscarinic acetylcholine receptor M3 (Homo sapiens, UniProt P20309). Nature of the test: Inhibition of [3H](R)-QNB binding to human M3 receptor expressed in A9 L cells. The test is classed as cell-based, A9L.
Conditions: not given
Target sequence in this assay (P20309 whole entry): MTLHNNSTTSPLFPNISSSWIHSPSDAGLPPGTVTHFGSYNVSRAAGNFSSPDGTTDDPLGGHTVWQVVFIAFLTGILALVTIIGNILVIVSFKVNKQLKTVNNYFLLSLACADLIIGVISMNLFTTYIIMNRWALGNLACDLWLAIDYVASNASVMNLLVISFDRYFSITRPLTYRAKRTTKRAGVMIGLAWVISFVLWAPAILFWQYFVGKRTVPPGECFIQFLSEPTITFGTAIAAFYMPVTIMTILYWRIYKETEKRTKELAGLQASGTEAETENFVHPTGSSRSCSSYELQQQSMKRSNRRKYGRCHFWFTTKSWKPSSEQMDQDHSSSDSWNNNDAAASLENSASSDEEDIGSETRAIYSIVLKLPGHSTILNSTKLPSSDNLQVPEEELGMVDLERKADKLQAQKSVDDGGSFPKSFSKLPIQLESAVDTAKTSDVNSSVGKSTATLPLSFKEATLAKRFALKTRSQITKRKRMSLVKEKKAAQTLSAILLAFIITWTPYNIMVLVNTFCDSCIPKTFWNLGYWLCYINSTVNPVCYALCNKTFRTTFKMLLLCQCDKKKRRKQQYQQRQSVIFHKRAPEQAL
As to `COc1nsnc1OCCCOCCCOCCCOc1nsnc1C1=CCCN(C)C1`, the affinity corresponds to a Ki of 200 nM.

`COc1nsnc1OCCOCCOc1nsnc1C1=CCCN(C)C1` had a Ki of 50.1 nM. Compared with the last compound, the Ki is about 4-fold lower.

The target of the next test is T8, Muscarinic acetylcholine receptor M4 (Homo sapiens) (UniProt P08173).
T8 sequence (whole entry): T1 sequence (P08173 whole entry)
Briefly: Activity at human M4 receptor assessed as inhibition of forskolin-stimulated cAMP accumulation at 1 mM relative to carbachol. The test is classed as functional.
Conditions: not given
`COc1nsnc1OCCCOCCCOCCCOc1nsnc1C1=CCCN(C)C1`: the Imax came to 260%.

The target of a further test is T3, Muscarinic acetylcholine receptor M2 (Homo sapiens). Nature of the test: Activity at human M2 receptor assessed as inhibition of forskolin-stimulated cAMP accumulation relative to carbachol. The test is classed as functional.
Conditions: not given
As for `COc1nsnc1OCCOCCOc1nsnc1C1=CCCN(C)C1`, the Imax amounted to 77%.

In another test the target is T4, Muscarinic acetylcholine receptor M1. Briefly: Agonist activity at human M1 receptor expressed in A9 L cells assessed as stimulation of phosphoinositide hydrolysis. The test is classed as functional, cell-based, L929.
Conditions: not given
Turning to `COc1nsnc1OCCCOCCCOCCCOc1nsnc1C1=CCCN(C)C1`, the EC50 is 3160 nM.

In the case of `COc1nsnc1OCCOCCOc1nsnc1C1=CCCN(C)C1`, the EC50 was 1000 nM.

A further test has as its target T6, Muscarinic acetylcholine receptor M5 (Homo sapiens). Briefly: Agonist activity at human M5 receptor expressed in A9 L cells assessed as stimulation of phosphoinositide hydrolysis at 100 uM relative to carbachol. The test is classed as functional, cell-based. The conditions noted are these: L929.
In the case of `COc1nsnc1OCCOCCOc1nsnc1C1=CCCN(C)C1`, the Smax turned out to be 0.83%.

The next test concerns the target T9, Muscarinic acetylcholine receptor M2 (Homo sapiens, UniProt P08172).
T9 sequence (P08172 whole entry): T3 sequence (whole entry)
Briefly: Inhibition of [3H](R)-QNB binding to human M2 receptor expressed in A9 L cells. The test is classed as cell-based, A9L.
Conditions: not given
In short, it runs like this: as §2
`COc1nsnc1OCCCOCCCOCCCOc1nsnc1C1=CCCN(C)C1` showed a Ki of 158 nM.

`COc1nsnc1OCCOCCOc1nsnc1C1=CCCN(C)C1` had a Ki of 39.8 nM.

In a further test the target is T1, Muscarinic acetylcholine receptor M4. Nature of the test: Inhibition of [3H](R)-QNB binding to human M4 receptor expressed in A9 L cells. The test is classed as cell-based, A9L.
Conditions: not given
In outline: as §2
In turn, `COc1nsnc1OCCCOCCCOCCCOc1nsnc1C1=CCCN(C)C1` gave a Ki of 158 nM. In other words, the sub-micromolar range.

`COc1nsnc1OCCOCCOc1nsnc1C1=CCCN(C)C1` gave a Ki of 63.1 nM.

Another test has as its target T9, Muscarinic acetylcholine receptor M2. Briefly: Activity at human M2 receptor assessed as inhibition of forskolin-stimulated cAMP accumulation.
Conditions: not given
The test is classed as functional.
Turning to `COc1nsnc1OCCOCCOc1nsnc1C1=CCCN(C)C1`, the IC50 was 79.4 nM.

Another test concerns the target T7, Muscarinic acetylcholine receptor M3. Briefly: Agonist activity at human M3 receptor expressed in A9 L cells assessed as stimulation of phosphoinositide hydrolysis relative to carbachol. The test is classed as functional, cell-based. The conditions noted are these: L929. In outline:
as §1
Target sequence in this assay (P20309 whole entry, looked up): as the sequence (P20309 whole entry) above
Regarding `COc1nsnc1OCCCOCCCOCCCOc1nsnc1C1=CCCN(C)C1`, the result was inactive.

With `COc1nsnc1OCCOCCOc1nsnc1C1=CCCN(C)C1`, the outcome was inactive.

The subject of another test is Rattus norvegicus. Briefly: Antipsychotic activity in Sprague-Dawley rat assessed as ability to reverse apomorphine effect on prepulse inhibition of the startle response at 1 mg/kg, sc. The test is classed as functional, organism-based. Details: dose 1 mg/kg.
Conditions: not given
In short, it runs like this: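 Male Sprague-Dawley rats, 250-300 g, habituated a day before. Drug in water or saline sc (1 mL/kg) 25 min, apomorphine 1.0 mg/kg 5 min pre-test; muscarinic agonists 0.1-3 mg/kg. Session of 15 each pulse-alone (120 dB, 100 ms) and pulse preceded 200 ms by 20 ms prepulse 12 dB above 70 dB background; 12 rats/group; %PPI calculated.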
In the case of `Clc1ccc2c(c1)N=C(N1CCNCC1)c1ccccc1N2`, the outcome was inactive.

Consider `O=C(CCCN1CCC(O)(c2ccc(Cl)cc2)CC1)c1ccc(F)cc1`, for which the outcome was Active.

As to `CN1CCN(C2=Nc3cc(Cl)ccc3Nc3ccccc32)CC1`, the result was Active.

A further test concerns the target T8, Muscarinic acetylcholine receptor M4 (Homo sapiens). Briefly: Activity at human M4 receptor assessed as inhibition of forskolin-stimulated cAMP accumulation relative to carbachol. The test is classed as functional.
Conditions: not given
On to `COc1nsnc1OCCOCCOc1nsnc1C1=CCCN(C)C1`, for which the Imax amounted to 47%.
